Rows were chosen to be rich in hits. Some 2.5% of all compounds tested hit in one or more screens of this group.
MsrA inh = bovine MsrA enzyme inhibitors, primary screen, biochemical, absorbance, HTS; Methionine sulfoxide reductase A (Bos taurus); purified bovine MsrA, absorbance read-out; inhibition, % at 15.5 µM; 0.75% of 360,000 active; AID 651718, 2012
NR2E3 ag-1 = inhibitors of NR2E3-RetCOR corepressor binding, primary screen, NR2E3 agonist project, biochemical, TR-FRET, GST-NR2E3, biotin-RetCOR. 1536-well. inhibition of corepressor binding, % at 4.78 µM. 0.12% of 320,000 active;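 active means percent inhibition above the cutoff of mean plus 3 SD of all tested compounds, set per screening campaign, cut at about 20% in these data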
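System: GST-tagged NR2E3 plus biotinylated RetCOR corepressor; Buffer or medium: pH 7.5 Tris-based buffer; Probe or stimulus: RetCOR corepressor, biotinylated, 7 nM; Doses: compound at 4.8 µM, single dose; Schedule: 5 h incubation at 4 °C; Technique: time-resolved FRET; Evaluation: percent inhibition of TR-FRET ratio; Replication: one well per compound, singlicate testing.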
NR2E3 ag-2 = NR2E3 agonists in two-hybrid cells, primary screen, cell-based, luminescence, CHO-S, Gal4-NCOR/VP16-NR2E3; AID 602229, 2012; luciferase; 0.35% of 360,000 active; inhibition of corepressor binding, % at 3.98 µM; Photoreceptor-specific nuclear receptor (Homo sapiens), Q9Y5X4;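 active means inhibition above the mean of all tested compounds plus 3 SD, cut at about 70% in these data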;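 further: higher means lower luciferase signal from less NR2E3 corepressor binding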
NadD inh = inhibitors of S. aureus NadD, primary screen, biochemical, colorimetric, uHTS. AID 602399, 2012. purified NadD enzyme, colorimetric absorbance read-out. Nicotinate-nucleotide adenylyltransferase NadD (Staphylococcus aureus N315). inhibition, % at 20 µM. 0.78% of 360,000 active; in the data active means inhibition above about 26%
MsrA act = bovine MsrA enzyme activators, primary screen, biochemical, absorbance, HTS; purified bovine MsrA, absorbance read-out; AID 602163, 2012; Methionine sulfoxide reductase A (Bos taurus); activation, % at 10.6 µM; 0.3% of 360,000 active; in the data active means activation above about 7.5%
GalR3 antag = GalR3 antagonists in HEK293 cells, primary screen, cell-based, fluorescence readout | HEK293 GalR3-CNG cAMP membrane potential fluorescence; galR3 body fused to GalR1 C-terminus | 0.44% of 360,000 active | inhibition, % at 3 µM;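 active means inhibition above the screen-wide average plus 3 SD, cut at about 13% in these data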;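 further: forskolin and galanin both at EC90 stimulate the cells; cAMP rise reported by CNG channel membrane potential dye signal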
Target sequence (O60755 1-299 limits assumed): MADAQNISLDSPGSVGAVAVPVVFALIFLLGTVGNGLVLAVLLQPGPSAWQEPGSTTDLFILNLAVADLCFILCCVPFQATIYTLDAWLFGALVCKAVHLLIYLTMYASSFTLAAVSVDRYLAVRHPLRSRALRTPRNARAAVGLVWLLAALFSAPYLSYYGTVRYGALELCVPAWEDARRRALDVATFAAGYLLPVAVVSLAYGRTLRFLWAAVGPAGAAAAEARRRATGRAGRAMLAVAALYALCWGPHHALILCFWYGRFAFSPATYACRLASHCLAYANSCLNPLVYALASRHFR
MsrA conf = bovine MsrA inhibitors, retest, confirmation, biochemical, absorbance, HTS | purified bovine MsrA, absorbance read-out | inhibition, % at 15.5 µM | 41% of 2,300 active | AID 651822, 2012 | shares compounds with MsrA inh;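 further: coupled to thioredoxin reductase with NADPH and selenocystamine and DMSO as substrate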
A number is an active result; . = inactive; / = no result shown. Unless noted, no stated cut-off is given here; in the data, active means inhibition above about 4.5%; inactive means the rest.

SMILES | MsrA inh | NR2E3 ag-1 | NR2E3 ag-2 | NadD inh | MsrA act | GalR3 antag | MsrA conf
CCc1ccccc1N(CC(=O)N/N=C/c1ccc(OC(=O)OC)c(OC)c1)S(C)(=O)=O | . | . | . | . | . | . | /
Nc1ncn(C2O[C@H](CO)[C@@H](O)[C@H]2O)c(=O)n1 (stereo not given in full) | / | . | / | / | / | / | /
N#C/C(=C/c1ccc(CNS(=O)(=O)c2ccccc2)o1)C(N)=O | . | . | . | . | . | . | /
O=c1cc(-c2ccc(O)c(O)c2)oc2cc(O)c([C@@H]3O[C@H](CO)[C@@H](O)[C@H](O)[C@H]3O)c(O)c12 | . | / | . | . | . | . | /
Cn1nnnc1Sc1ncnc2scc(-c3cccc(C(F)(F)F)c3)c12 | . | / | . | . | . | . | /
CN(C)CCCNC(=S)Nc1ccc(-c2ccccc2)cc1 | . | . | . | . | . | . | /
Cc1cc(N/N=C/c2ccc(O)cc2)nc(NS(=O)(=O)c2ccccc2)n1 | 4.9 | . | . | . | . | . | 5.3
CC(=O)N(C(C)=O)S(=O)(=O)c1ccc(N=NN2CCCCC2)cc1 | 5.0 | . | . | . | . | . | .
CC1(C)CC(=O)c2sc(NC(=O)CN3CCCCC3)nc2C1 | 5.2 | . | . | . | . | . | .
Cc1ccc(C)c(-c2cc(C(=O)Nc3nccs3)c3ccccc3n2)c1 | . | . | . | . | . | . | /
O=Cc1ccc(N2CCCC2)c([N+](=O)[O-])c1 | 6.7 | . | . | . | . | . | 4.8
COc1ccc(C(=O)O/N=C(\N)c2ccccc2)cc1 | . | . | . | . | . | . | /
COc1cc2c(cc1[N+](=O)[O-])n(C(C)C)c(=O)n2C(C)C | 8.7 | . | . | . | . | . | 6.3
O=C(O)c1ccc2c(=O)n3c(nc2c1)/C(=C/c1cccc(O)c1)CC3 | 5.0 | . | . | . | . | . | .
O=c1oc2ccccc2cc1-c1nc2ccccc2o1 | 5.2 | . | . | . | . | . | .
COc1cc(C)nc(N(Cc2ccccc2)S(=O)(=O)c2ccccc2)n1 | 5.6 | . | . | . | . | . | .
COc1cc(/C=N/Nc2ncnc3sc4c(c23)CCC4)ccc1O | 5.5 | / | . | . | . | . | .
Cc1ccc(/C=C2\CCOC2=O)cc1 | . | . | . | . | . | . | /
COc1ccc(C=NNC(=S)Nc2ccc(F)cc2)cc1OC | 5.7 | / | . | . | . | . | .
COc1cccc(-c2cc3nc(-c4ccccc4)cc(N4CCN(C(=O)c5ccoc5)CC4)n3n2)c1 | . | / | . | . | . | . | /
CCCn1c(C(C)NC(=O)c2ccccc2)nc2ccccc21 (stereo not given) | . | / | . | . | . | . | /
CC(=O)NCCCc1nc2ccccc2n1Cc1cc(C)ccc1C | . | . | . | . | . | . | /
CN1CCN(S(=O)(=O)c2ccc3c(c2)OCCO3)CC1 | . | . | . | . | . | . | /
C/C(=N\Nc1cccc(C(=O)O)c1)c1cc2ccccc2o1 | 5.5 | . | . | . | . | . | .
O=c1c(-c2ccc(O)cc2)coc2c(C3O[C@H](CO)[C@@H](O)[C@H](O)[C@H]3O)c(O)ccc12 (stereo not given in full) | . | . | . | . | . | . | /
SMILES | MsrA inh | NR2E3 ag-1 | NR2E3 ag-2 | NadD inh | MsrA act | GalR3 antag | MsrA conf
COc1ccc(C#Cc2ccc3c(=O)c4ccccc4n(C)c3c2)cc1 | / | . | / | / | / | / | /
O=C1CCC(/C=C/c2ccccc2)=NN1 | . | . | . | . | . | . | /
CC1(C(=O)c2ccccc2)C2c3c(ccc4ccccc34)OC(=O)C21C(=O)N1CCOCC1 (stereo not given) | . | . | . | . | . | . | /
CN1CCN(C(=O)c2ccc3c(c2)N(C)C(=O)/C(=C/c2cccc(Cl)c2)S3)CC1 | . | . | . | . | . | . | /
O=[N+]([O-])c1cc(/C=N/Nc2nc3ccccc3[nH]2)c(O)cc1O | 5.7 | . | / | / | / | . | 5.0
N#Cc1cc([N+](=O)[O-])ccc1N1CCCC1 | 10.8 | . | . | . | . | . | 5.0
CN(C)S(=O)(=O)c1ccc(N2CCCC2)c(C(=O)Nc2ccccc2F)c1 | . | . | . | . | . | . | /
COc1cc(/C=N/Nc2ccccn2)cc(OC)c1O | 6.0 | . | . | . | . | . | .
CN(C)c1nc(=S)nc(NCc2ccccc2)[nH]1 | . | . | . | . | . | . | /
O=Cc1c(-c2ccc(F)cc2)nc2ccccn12 | 9.1 | . | . | . | . | . | .
CN(C)c1ccc(C=NCC2COc3ccccc3O2)cc1 (stereo not given) | 5.5 | . | . | . | . | . | 5.2
CC/C(=N\Nc1ccc([N+](=O)[O-])cc1[N+](=O)[O-])c1ccc(O)cc1 | 6.7 | . | . | . | . | . | .
COc1cc(/C=C/c2nc3ccccc3c(=O)[nH]2)ccc1O | 7.0 | / | . | . | . | . | .
N#C/C(C(=O)N1CCOCC1)=C1\Nc2ccccc2S1 | 7.9 | . | . | . | . | . | 5.7
CC(=O)c1c(C(=O)O)c2ccccc2[nH]c1=O | 5.1 | . | . | . | . | . | .
CCOC(=O)c1nnn(-c2nonc2-c2ccccc2)c1C | 19.0 | . | . | . | . | . | 13.6
COc1cc2c(cc1OC(C)=O)C(=O)CCCC2 | . | / | . | . | . | . | /
CCn1cc(C(=O)N2CCN(c3ccc(C(C)=O)cc3)CC2)c2cc(OC)c(OC)cc2c1=O | 6.5 | . | . | . | . | . | .
Cc1nc(Nc2ccc(O)cc2)c2c3c(sc2n1)CCCC3 | / | . | . | . | . | / | /

Screens: PubChem, several laboratories
